Source: ChEMBL document CHEMBL3616437, “Thiazole compounds with activity against Cryptococcus gattii and Cryptococcus neoformans in vitro” (Eur J Med Chem, 2015)
In brackets after ≈: the same amount, converted by molar mass.

What was measured:
[1] = test system: Cryptococcus gattii species complex; assay: Antifungal activity against Cryptococcus gattii L24/01 after 48 to 72 hrs by broth microdilution method; type: functional, Cryptococcus bacillisporus
Procedure, shortened: (§1)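 CLSI M27-A3 broth microdilution in RPMI with L-glutamine, buffered to pH 7.0 with 0.165 M MOPS. Colonies grown twice on SDA, 48 h at 35°C. Inoculum set to 70% transmittance at 530 nm, then diluted to 1-5 x10^3 cells/mL. Test agents dissolved in DMSO, serially diluted, tested at 0.1 to 62.5 µM. Plates held at 35°C for 48-72 h. MIC is the lowest concentration giving an optically clear well, read visually against drug-free growth controls.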

Cryptococcus neoformans [2] = assay: Antifungal activity against Cryptococcus neoformans VM-MCMMPI after 48 to 72 hrs by broth microdilution method; type: functional
Procedure, shortened: (§2)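 CLSI M27-A3 broth microdilution. Isolates subcultured twice on SDA, 48 h at 35°C. Saline suspension adjusted to 70% transmittance at 530 nm, then diluted to 1-5 x10^3 cells/mL in RPMI with L-glutamine, 0.165 M MOPS, pH 7.0. Compounds in DMSO, tested at […]. 35°C for 48-72 h. MIC read visually as the lowest concentration giving an optically clear well.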

[3] = test system: Cryptococcus gattii species complex; assay: Antifungal activity against Cryptococcus gattii 547/OTTI-97-PI-10 after 48 to 72 hrs by broth microdilution method; type: functional, Cryptococcus bacillisporus; procedure, shortened: as §1
Cryptococcus neoformans [4] = assay: Antifungal activity against Cryptococcus neoformans 28JF after 48 to 72 hrs by broth microdilution method; type: functional; procedure, shortened: as §2
Cryptococcus neoformans [5] = assay: Antifungal activity against Cryptococcus neoformans WP after 48 to 72 hrs by broth microdilution method; type: functional; procedure, shortened: as §2
Cryptococcus neoformans [6] = assay: Antifungal activity against Cryptococcus neoformans ATCC 28957 after 48 to 72 hrs by broth microdilution method; type: functional; procedure, shortened: as §2
Cryptococcus neoformans [7] = assay: Antifungal activity against Cryptococcus neoformans 5396 after 48 to 72 hrs by broth microdilution method; type: functional; procedure, shortened: as §2
Cryptococcus neoformans [8] = assay: Antifungal activity against Cryptococcus neoformans CN31 after 48 to 72 hrs by broth microdilution method; type: functional; procedure, shortened: as §2
[9] = test system: Cryptococcus gattii species complex; assay: Antifungal activity against Cryptococcus gattii ICB181 after 48 to 72 hrs by broth microdilution method; type: functional, Cryptococcus bacillisporus; procedure, shortened: as §1
Cryptococcus neoformans [10] = assay: Antifungal activity against Cryptococcus neoformans F10 after 48 to 72 hrs by broth microdilution method; type: functional; procedure, shortened: as §2
Cryptococcus neoformans [11] = assay: Antifungal activity against Cryptococcus neoformans 27JF after 48 to 72 hrs by broth microdilution method; type: functional; procedure, shortened: as §2
Vero = assay: Cytotoxicity against African green monkey Vero cells assessed as cell viability measured after 48 hrs by MTT assay; type: cell-based; details: Chlorocebus sabaeus
Procedure, shortened: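 VERO cells in D-MEM with 5% FBS, used up to 20 passages. Seeded 1 x 10^4 cells/well, pre-incubated 24 h at 37°C. Exposed 48 h at 37°C, 5% CO2, to eight nonserial dilutions from 100 to 0.0128 µM, with 0.5% DMSO control. MTT reduction read-out, corrected for background and blank. IC50 reported as median with 95% CI. Triplicate, two independent experiments.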

Cryptococcus neoformans [12] = assay: Antifungal activity against Cryptococcus neoformans LMM820 after 48 to 72 hrs by broth microdilution method; type: functional; procedure, shortened: as §2
Cryptococcus neoformans [13] = assay: Antifungal activity against Cryptococcus neoformans ATCC 62066 after 48 to 72 hrs by broth microdilution method; type: functional
[14] = test system: Cryptococcus gattii species complex; assay: Antifungal activity against Cryptococcus gattii 196L/03 after 48 to 72 hrs by broth microdilution method; type: functional, Cryptococcus bacillisporus; procedure, shortened: as §1
[15] = Selectivity index, ratio of IC50 for C57BL/6 mouse peritoneal macrophages to MIC for Cryptococcus neoformans ATCC 24067
Procedure, shortened: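 SI = IC50/MIC. Thioglycollate-elicited peritoneal macrophages from C57BL/6 mice are seeded at 1 x 10^5/well. They are exposed for 48 h at 37°C to eight concentrations from 100 to 0.0128 µM. Viability read by MTT versus 0.5% DMSO control, triplicate in two experiments.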

[16] = test system: Cryptococcus gattii species complex; assay: Antifungal activity against Cryptococcus gattii L28/02 after 48 to 72 hrs by broth microdilution method; type: functional, Cryptococcus bacillisporus; procedure, shortened: as §1
[17] = test system: Cryptococcus gattii species complex; assay: Antifungal activity against Cryptococcus gattii LMM818 after 48 to 72 hrs by broth microdilution method; type: functional, Cryptococcus bacillisporus; procedure, shortened: as §1
[18] = test system: Cryptococcus gattii species complex; assay: Antifungal activity against Cryptococcus gattii 23/10993 after 48 to 72 hrs by broth microdilution method; type: functional, Cryptococcus bacillisporus; procedure, shortened: as §1
[19] = test system: Cryptococcus gattii species complex; assay: Antifungal activity against Cryptococcus gattii 1913ER after 48 to 72 hrs by broth microdilution method; type: functional, Cryptococcus bacillisporus; procedure, shortened: as §1
[20] = test system: Cryptococcus gattii species complex; assay: Antifungal activity against Cryptococcus gattii L27/01 after 48 to 72 hrs by broth microdilution method; type: functional, Cryptococcus bacillisporus; procedure, shortened: as §1
Cryptococcus neoformans [21] = assay: Antifungal activity against Cryptococcus neoformans 96806 after 48 to 72 hrs by broth microdilution method; type: functional; procedure, shortened: as §2
[22] = test system: Cryptococcus gattii species complex; assay: Antifungal activity against Cryptococcus gattii 135L/03 after 48 to 72 hrs by broth microdilution method; type: functional, Cryptococcus bacillisporus; procedure, shortened: as §1
Cryptococcus neoformans [23] = assay: Ratio of compound MIC for Cryptococcus neoformans 5396 in presence of amphotericin B to compound MIC for Cryptococcus neoformans 5396 in absence of amphotericin B by checkerboard microtiter test; type: functional
Procedure, shortened: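 Checkerboard microdilution: eight two-fold dilutions of test compound (0.11 to 15.6 µM) crossed with amphotericin B (0.025 to 3.9 µM, in DMSO) or fluconazole (0.48 to 62.5 µM, in water). Inoculum per CLSI M27-A3 in RPMI-MOPS pH 7.0, 1-5 x10^3 cells/mL. Growth 48 to 72 h. Effective MIC is the combination concentration giving complete inhibition. FICs derived from MICs in combination versus alone.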

Cryptococcus neoformans [24] = assay: Antifungal activity against Cryptococcus neoformans ATCC 24067 after 48 to 72 hrs by broth microdilution method; type: functional; procedure, shortened: as §2
[25] = Cytotoxicity against C57BL/6 mouse peritoneal macrophages assessed as cell viability measured after 48 hrs by MTT assay; type: cell-based; details: C57BL/6, Peritoneal macrophage cell
Procedure, shortened: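 Thioglycollate-elicited peritoneal macrophages from male C57BL/6 mice, 6–8 weeks old, in RPMI with 10% FBS. Seeded 1 x 10^5 cells/well, pre-incubated 24 h at 37°C. Exposed 48 h at 37°C, 5% CO2, to eight nonserial dilutions from 100 to 0.0128 µM, with 0.5% DMSO control. MTT read-out, % inhibition versus DMSO control. IC50 reported as median with 95% CI. Triplicate, two independent experiments.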

[26] = Selectivity index, ratio of IC50 for African green monkey Vero cells to MIC for Cryptococcus neoformans ATCC 24067; type: toxicity, cell-based
[27] = test system: Cryptococcus bacillisporus; assay: Antifungal activity against Cryptococcus gattii ATCC 32608 after 48 to 72 hrs by broth microdilution method; type: functional; procedure, shortened: as §1

In the case of `c1ccc(-c2csc(NN=C3CCCC3)n2)cc1`, the MFC [1] is reported as 7.8 µM (≈ 2.01 µg/mL), the MIC [1] is reported as 1.7 µM (≈ 0.438 µg/mL) and the MFC (Cryptococcus neoformans [2]) is reported as 7.8 µM (≈ 2.01 µg/mL). For the same compound, the MIC (Cryptococcus neoformans [2]) was 1.6 µM (≈ 0.412 µg/mL), the MFC [3] was 7.8 µM (≈ 2.01 µg/mL) and the MIC [3] was 1.9 µM (≈ 0.489 µg/mL). It also gave an MFC (Cryptococcus neoformans [4]) of 1.9 µM (≈ 0.489 µg/mL), an MIC (Cryptococcus neoformans [4]) of 2.6 µM (≈ 0.669 µg/mL) and an MFC (Cryptococcus neoformans [5]) of 3.9 µM (≈ 1 µg/mL). It also gave an MIC (Cryptococcus neoformans [5]) of 3.2 µM (≈ 0.824 µg/mL), an MFC (Cryptococcus neoformans [6]) of 7.8 µM (≈ 2.01 µg/mL) and an MIC (Cryptococcus neoformans [6]) of 2.2 µM (≈ 0.566 µg/mL). The MFC (Cryptococcus neoformans [7]) was 0.9 µM (≈ 0.232 µg/mL), the MIC (Cryptococcus neoformans [7]) was 1.2 µM (≈ 0.309 µg/mL) and the MFC (Cryptococcus neoformans [8]) was 1.9 µM (≈ 0.489 µg/mL). The MIC (Cryptococcus neoformans [8]) was 1.9 µM (≈ 0.489 µg/mL), the MFC [9] was 1.9 µM (≈ 0.489 µg/mL) and the MIC [9] was 1 µM (≈ 0.257 µg/mL). The MFC (Cryptococcus neoformans [10]) was 7.8 µM (≈ 2.01 µg/mL), the MIC (Cryptococcus neoformans [10]) was 2.2 µM (≈ 0.566 µg/mL) and the MFC (Cryptococcus neoformans [11]) was 7.8 µM (≈ 2.01 µg/mL). The MIC (Cryptococcus neoformans [11]) was 3.2 µM (≈ 0.824 µg/mL), the IC50 (Vero) was > 100 µM and the MFC (Cryptococcus neoformans [12]) was 3.9 µM (≈ 1 µg/mL). The MIC (Cryptococcus neoformans [12]) was 2.2 µM (≈ 0.566 µg/mL), the MFC (Cryptococcus neoformans [13]) was 3.9 µM (≈ 1 µg/mL) and the MIC (Cryptococcus neoformans [13]) was 1.2 µM (≈ 0.309 µg/mL). It also gave an MFC [14] of 7.8 µM (≈ 2.01 µg/mL), an MIC [14] of 2.2 µM (≈ 0.566 µg/mL) and a Ratio [15] of 29. For the same compound, the MFC [16] was 3.9 µM (≈ 1 µg/mL), the MIC [16] was 2.7 µM (≈ 0.695 µg/mL) and the MFC [17] was 3.9 µM (≈ 1 µg/mL). The MIC [17] was 3.4 µM (≈ 0.875 µg/mL), the MFC [18] was 3.9 µM (≈ 1 µg/mL) and the MIC [18] was 2.9 µM (≈ 0.746 µg/mL). The MFC [19] was 7.8 µM (≈ 2.01 µg/mL), the MIC [19] was 1 µM (≈ 0.257 µg/mL) and the MFC [20] was 1.9 µM (≈ 0.489 µg/mL). For the same compound, the MIC [20] was 1.5 µM (≈ 0.386 µg/mL), the MFC (Cryptococcus neoformans [21]) was 7.8 µM (≈ 2.01 µg/mL) and the MIC (Cryptococcus neoformans [21]) was 1.9 µM (≈ 0.489 µg/mL). For the same compound, the MFC [22] was 3.9 µM (≈ 1 µg/mL), the MIC [22] was 3.1 µM (≈ 0.798 µg/mL) and the “fractional inhibitory concentration index (FICI)” value (Cryptococcus neoformans [23]) was 4.86. For the same compound, the MIC (Cryptococcus neoformans [24]) was 1.9 µM (≈ 0.489 µg/mL), the IC50 [25] was > 100 µM and the selectivity ratio [26] was 29. It also gave an MFC [27] of 3.9 µM (≈ 1 µg/mL) and an MIC [27] of 2.2 µM (≈ 0.566 µg/mL).
